Results from PMC8419023 (Structure (London, England : 1993), 2021).
No end group written: not given here.

Tests used:
[1] = tested on: cyclin A; experiment: GST pull down, cyclin A in isolation; type: binding, human; conditions: HEPES pH 7.5; 1 h, 4°C; SDS-PAGE; two experiments; Figure 1C
Procedure, shortened: (§1)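 Bacterially expressed proteins: CDK2 (1–298) as a GST fusion, cyclin A (1–432 or 173–432) as a 6XHis fusion. […] Incubated 1 h at 4 °C with mild agitation, washed three times in binding buffer, and bound material analysed by SDS-PAGE; repeated 2–3 times.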

[2] = tested on: CDK2; experiment: GST pull down, CDK2 in isolation; type: binding, human; conditions: HEPES pH 7.5; 1 h, 4°C; SDS-PAGE; two experiments; Figure 1C
[3] = biological target: CDK2-cyclin A (Homo sapiens, UniProt P20248+P24941); experiment: GST pull down, CDK2-cyclin A; type: binding; conditions: 1 h, 4°C, SDS-PAGE, two experiments; for binding of GST-tagged Skp2 N-terminal fragments to CDK2-cyclin A^1−432: GST pull-down, Figure 4B; for binding of N-terminal deletions to GST:CDK2-cyclin A: GST CDK2-cyclin A^173−432 with Skp1-Skp2 deletions, Figure 1D
Procedure, shortened: as §1

[4] = tested on: CDK2-cyclin A^173−432; experiment: Protein kinase assay, Bora^1−224 phosphorylation by CDK2-cyclin A; type: biochemical, human; conditions: 3 nM CDK2-cyclin A, 30°C, 30 min, Figure 7A
[5] = biological target: CDK2-cyclin A (Surface 2, hydrophobic patch); experiment: Fluorescence polarization displacement of FITC-p27^27−36 from CDK2-cyclin A; type: binding, human; conditions: 25 nM FITC-p27^27−36, CDK2-cyclin A 6.25 μM, HEPES pH 7.5, 30 min, N=4
[6] = tested on: CDK2-cyclin A; conditions: ref Ji et al., 2006; cited from earlier work

GST-Skp2^1−424: GST-tagged full-length Skp2
pull down of cyclin A in isolation [1]: could also pull down cyclin A in isolation
pull down of CDK2 in isolation [2]: not CDK2 in isolation

Skp2^1−29: GST-tagged Skp2 fragment 1–29 (MHRKHLQEIPDLSSNVATSFTWGWDSSKT; also: GST-tagged (end not given here))
binding of GST-tagged Skp2 N-terminal fragments to CDK2-cyclin A^1−432 [3]: A major loss of binding to CDK2-cyclin A

Skp2^1−424: full-length Skp2 in complex with Skp1
concentration for complete inhibition of Bora phosphorylation ([4]; 10 μM Bora^1–224, 0.75 mM ATP [γ−^32P], pH 7.5, phosphoimager): 10 µM
inhibition of phosphorylation of RxL containing substrate (in words) ([4]; Bora^1–224): completely inhibit Bora phosphorylation in vitro in a manner dependent on its N-terminus
IC50 ([5]; Figure 3E): 5.3 µM
IC50 ([5]; Figure 4F): 5.8 µM

Skp2^17−43: GST-tagged Skp2 fragment 17–43 (ATSFTWGWDSSKTSELLSGMGVSALEK; also: GST-tagged (end not given here))
binding of GST-tagged Skp2 N-terminal fragments to CDK2-cyclin A^1−432 [3]: did not affect binding to CDK2-cyclin A

Skp2^28−43: GST-tagged Skp2 fragment 28–43 (KTSELLSGMGVSALEK; also: GST-tagged (end not given here))
binding of GST-tagged Skp2 N-terminal fragments to CDK2-cyclin A^1−432 [3]: did abolish binding

Skp2^Δ1−16: Skp2 with residues 1 to 16 deleted
binding of N-terminal deletions to GST:CDK2-cyclin A [3]: had no effect on CDK2-cyclin A binding

Skp2^Δ1−28: Skp2 with residues 1 to 28 deleted
binding of N-terminal deletions to GST:CDK2-cyclin A [3]: caused a decrease in CDK2-cyclin A binding

p21: CDK inhibitor p21
competition with the N-terminus of Skp2 [6]: compete with the N-terminus of Skp2 for binding to CDK2-cyclin A
